Results taken from ChEMBL document CHEMBL1124684, “Studies on prodrugs. 10. Possible mechanism of N-dealkylation of N-masked norfloxacins having several active methylene groups” (J Med Chem, 1989).

Assays:
[1] = test system: Mus musculus; assay: Serum concentration of the liberated Norfloxacin after oral administration 100 mg/kg in mice after the 4.0 h; assay type: functional, organism-based; parameters: dose 100 mg/kg
Method in brief: (§1)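 Mice dosed orally at 100 mg/kg, suspended in 0.5% sodium carboxymethylcellulose. Animals killed by bleeding at 0.5, 1.0, 2.0 and 4.0 h; blood centrifuged, serum adjusted. NFLX in serum quantified by HPLC with UV detection at 280 nm. Stability of the masked compounds at pH 7.4 and 37 °C was checked beforehand by HPLC.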

[2] = test system: Mus musculus; assay: Serum concentration of the liberated Norfloxacin after oral administration 100 mg/kg in mice after the 1.0 h; assay type: functional, organism-based; parameters: dose 100 mg/kg; method in brief: as §1
[3] = test system: Mus musculus; assay: Serum concentration of the liberated Norfloxacin after oral administration 100 mg/kg in mice after the 0.5 h; assay type: functional, organism-based; parameters: dose 100 mg/kg; method in brief: as §1
[4] = test system: Mus musculus; assay: Serum concentration of the liberated Norfloxacin after oral administration 100 mg/kg in mice after the 2.0 h; assay type: functional, organism-based; parameters: dose 100 mg/kg; method in brief: as §1
[5] = test system: Mus musculus; assay: Serum concentration of the liberated Norfloxacin after oral administration (100 mg/kg) in mice after 4.0h; assay type: functional, organism-based; method in brief: as §1
[6] = test system: Mus musculus; assay: Serum concentration of the liberated Norfloxacin after oral administration (100 mg/kg) in mice after 2.0 hr; assay type: functional, organism-based; method in brief: as §1
[7] = test system: Mus musculus; assay: Serum concentration of the liberated Norfloxacin after oral administration (100 mg/kg) in mice after 1.0 hr; assay type: functional, organism-based; method in brief: as §1
[8] = test system: Mus musculus; assay: (§2) Serum concentration of the liberated Norfloxacin after oral administration (100 mg/kg) in mice after 0.5 hr; assay type: functional, organism-based; method in brief: as §1
[9] = organism: Mus musculus; assay: (§3) Compound was evaluated for Area under curve in mice; assay type: ADME, organism-based; parameters: concentration or dose not given beside the values; conditions: in vivo
[10] = as §3; assay type: ADME, organism-based; parameters: concentration or dose not given beside the values; conditions: mouse, in vivo
[11] = test system: Mus musculus; assay: Serum concentration of the liberated Norfloxacin after oral administration (100 mg/kg) in mice after 0.5 hr; ND is not detected; assay type: functional, organism-based; method in brief: as §1
[12] = test system: Mus musculus; assay: Serum concentration of the liberated Norfloxacin after oral administration (100 mg/kg) in mice after 4.0h; ND is not detected; assay type: functional, organism-based; method in brief: as §1
[13] = test system: Mus musculus; assay: Serum concentration of the liberated Norfloxacin after oral administration (100 mg/kg) in mice after 2.0h; ND is not detected; assay type: functional, organism-based; method in brief: as §1
[14] = test system: Mus musculus; assay: Serum concentration of the liberated Norfloxacin after oral administration (100 mg/kg) in mice after 1.0h; ND is not detected; assay type: functional, organism-based; method in brief: as §1
[15] = test system: Mus musculus; assay: as §2; assay type: functional, organism-based; method in brief: as §1; remark: listed apart in the source

## CCOC(=O)CN1CCN(c2cc3c(cc2F)c(=O)c(C(=O)O)cn3CC)CC1
[1]
  Serum concentration: 0.42 µg/mL
[2]
  Serum concentration: 1.37 µg/mL
[3]
  Serum concentration: 3.77 µg/mL
[4]
  Serum concentration: 0.38 µg/mL
[5]
  Serum concentration: 0.42 µg/mL
[6]
  Serum concentration: 0.38 µg/mL
[7]
  Serum concentration: 1.37 µg/mL
[8]
  Serum concentration: 3.77 µg/mL
[9]
  AUC: 3900 ng·h/mL
[10]
  AUC: 3900 ng·h/mL

## CCn1cc(C(=O)O)c(=O)c2cc(F)c(N3CCN(C(C)C(C)=O)CC3)cc21 (stereo not drawn)
[1]
  Serum concentration: 0.63 µg/mL
[2]
  Serum concentration: 1.68 µg/mL
[3]
  Serum concentration: 2.63 µg/mL
[4]
  Serum concentration: 1.67 µg/mL
[5]
  Serum concentration: 0.63 µg/mL
[6]
  Serum concentration: 1.67 µg/mL
[7]
  Serum concentration: 1.68 µg/mL
[8]
  Serum concentration: 2.63 µg/mL
[9]
  AUC: 5710 ng·h/mL
[10]
  AUC: 5710 ng·h/mL

## CCn1cc(C(=O)O)c(=O)c2cc(F)c(N3CCN(CC(C)O)CC3)cc21 (stereo not drawn)
[11]
  Serum concentration: Not detected
[12]
  Serum concentration: Not detected
[13]
  Serum concentration: Not detected
[14]
  Serum concentration: Not detected

## CCn1cc(C(=O)O)c(=O)c2cc(F)c(N3CCNCC3)cc21 [NORFLOXACIN]
[1]
  Serum concentration: 0.56 µg/mL
[2]
  Serum concentration: 2.02 µg/mL
[3]
  Serum concentration: 3.47 µg/mL
[4]
  Serum concentration: 1.12 µg/mL
[5]
  Serum concentration: 0.56 µg/mL
[6]
  Serum concentration: 1.12 µg/mL
[7]
  Serum concentration: 2.02 µg/mL
[8]
  Serum concentration: 3.47 µg/mL
[9]
  AUC: 6490 ng·h/mL
[10]
  AUC: 6490 ng·h/mL

## CCn1cc(C(=O)O)c(=O)c2cc(F)c(N3CCN(C(C)(C)C(C)=O)CC3)cc21
[11]
  Serum concentration: Not detected
[12]
  Serum concentration: Not detected
[13]
  Serum concentration: Not detected
[14]
  Serum concentration: Not detected

## CCn1cc(C(=O)O)c(=O)c2cc(F)c(N3CCN(CC#N)CC3)cc21
[1]
  Serum concentration: 0.63 µg/mL
[2]
  Serum concentration: 0.75 µg/mL
[3]
  Serum concentration: 0.29 µg/mL
[4]
  Serum concentration: 1.15 µg/mL
[5]
  Serum concentration: 0.63 µg/mL
[6]
  Serum concentration: 1.15 µg/mL
[7]
  Serum concentration: 0.75 µg/mL
[8]
  Serum concentration: 0.29 µg/mL
[9]
  AUC: 3060 ng·h/mL
[10]
  AUC: 3060 ng·h/mL

## CCn1cc(C(=O)O)c(=O)c2cc(F)c(N3CCN(CC(C)=O)CC3)cc21
[1]
  Serum concentration: 2.62 µg/mL
[15]
  Serum concentration: 6.33 µg/mL
[2]
  Serum concentration: 5.74 µg/mL
[4]
  Serum concentration: 3.96 µg/mL
[5]
  Serum concentration: 2.62 µg/mL
[6]
  Serum concentration: 3.96 µg/mL
[7]
  Serum concentration: 5.74 µg/mL
[8]
  Serum concentration: 6.33 µg/mL
[9]
  AUC: 22010 ng·h/mL
[10]
  AUC: 22000 ng·h/mL
